The values below come from BindingDB's records for doi:10.1124/dmd.106.013888 (Act, 2007).

The structures appear in SMILES notation.

In this experiment the target is T1, Lanosterol 14-alpha demethylase (Homo sapiens, UniProt Q16850).
T1 sequence (Q16850 whole entry): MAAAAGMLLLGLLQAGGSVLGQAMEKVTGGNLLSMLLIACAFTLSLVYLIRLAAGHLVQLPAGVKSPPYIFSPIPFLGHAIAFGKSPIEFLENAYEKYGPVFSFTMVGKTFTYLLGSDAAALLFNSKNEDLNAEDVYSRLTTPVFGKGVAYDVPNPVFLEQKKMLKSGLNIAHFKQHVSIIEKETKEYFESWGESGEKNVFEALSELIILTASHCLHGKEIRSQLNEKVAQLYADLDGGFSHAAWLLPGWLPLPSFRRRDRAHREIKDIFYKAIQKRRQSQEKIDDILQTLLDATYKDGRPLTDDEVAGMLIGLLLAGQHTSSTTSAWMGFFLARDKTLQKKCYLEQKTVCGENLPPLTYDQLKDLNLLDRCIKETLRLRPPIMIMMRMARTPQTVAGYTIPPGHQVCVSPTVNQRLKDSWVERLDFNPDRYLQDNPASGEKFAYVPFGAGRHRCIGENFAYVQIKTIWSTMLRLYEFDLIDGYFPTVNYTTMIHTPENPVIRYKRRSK
Nature of the experiment: Inhibition of human CYP51 expressed in Topp 3 cells by lanosterol demethylase assay. The gist of the method:
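0.5 ml phosphate buffer pH 7.4 with KCN, NADPH regenerating system, 60 min at 37 °C. Triene product extracted and quantified by chromatography (ergosterol internal standard). IC50 read from plot of % activity remaining vs concentration.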

The IC50 is the concentration needed to halve the response being measured. In turn, `O=c1c(CC[S+]([O-])c2ccccc2)c(O)n(-c2ccccc2)n1-c1ccccc1` (stereo unspecified) [1,2-Diphenyl-3,5-dioxo-4-(2-phenylsulfinylethyl)pyrazolidine] yielded an IC50 of over 200 µM.
